Inhibition and IC50 data for 45 compounds are collected here from ChEMBL document CHEMBL4261631, “Synthetic thiosemicarbazones as a new class of Mycobacterium tuberculosis protein tyrosine phosphatase A inhibitors” (Bioorg Med Chem, 2018).

Experiment [1] deals with T1, Low molecular weight protein-tyrosine phosphatase A (Mycobacterium tuberculosis) (UniProt P9WIA1).
T1 sequence (whole entry): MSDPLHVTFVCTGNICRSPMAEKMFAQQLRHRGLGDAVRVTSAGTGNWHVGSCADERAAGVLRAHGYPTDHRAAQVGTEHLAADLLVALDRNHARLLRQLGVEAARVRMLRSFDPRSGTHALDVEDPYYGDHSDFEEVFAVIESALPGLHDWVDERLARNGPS
Description: Inhibition of recombinant Mycobacterium tuberculosis PtpA at 25 uM using p-nitrophenyl phosphate as substrate preincubated for 10 mins followed by substrate addition and measured every minute for 10 mins by UV-VIS spectrophotometric analysis. The gist of the method:
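Single-point screen at 25 µM final (from 1 mM DMSO stock, 2.5% DMSO final). 50 nM recombinant Mtb PtpA in 20 mM imidazole pH 7.0, premixed with compound 10 min at 37 °C. Reaction started with 10 mM pNPP. A410 read each min for 10 min at 37 °C. Residual activity from absorbance difference 7 min minus 2 min versus no-inhibitor wells. Triplicate.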

The target in experiment [2] is T2, Low molecular weight protein-tyrosine phosphatase A (Mycobacterium tuberculosis, UniProt P9WIA1).
T2 sequence (P9WIA1 whole entry): T1 sequence (whole entry)
In words: Inhibition of recombinant Mycobacterium tuberculosis PtpA using p-nitrophenyl phosphate as substrate preincubated for 10 mins followed by substrate addition and measured every minute for 10 mins by UV-VIS spectrophotometric analysis. The gist of the method: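 Recombinant Mtb PtpA at 50 nM in 20 mM imidazole pH 7.0, premixed with inhibitor (0.5–50 µM, DMSO ≤4% v/v) 10 min at 37 °C. Started with 10 mM pNPP. A410 read each min for 10 min at 37 °C. Residual activity from 7 min minus 2 min absorbance versus no-inhibitor wells. IC50 by linear regression of % inhibition versus concentration. Triplicate, mean ± SD of three experiments.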

For orientation: inhibition means the change of the read-out against control, counted positive when it falls. Turning to `COc1ccc(NC(=S)N/N=C/c2ccccc2[N+](=O)[O-])cc1`, the inhibition in experiment [1] amounted to 0%.

For the compound `S=C(N/N=C/c1ccc(Cl)cc1)Nc1cccc2ccccc12`, in experiment [1], the inhibition amounted to 0%. Same read-out and setting: to `COc1ccc(OC)c(/C=N/NC(=S)Nc2cccc3ccccc23)c1` belongs 44.2%; to `COc1cc(/C=N/NC(=S)Nc2cccc3ccccc23)cc(OC)c1OC`, 0%. On the same count and under the same terms, to `COc1ccc(NC(=S)N/N=C/c2cc(OC)c(OC)c(OC)c2)cc1` belongs 0%. As for `Cc1ccc(NC(=S)N/N=C/c2ccc(Cl)c(Cl)c2)cc1`, in experiment [1], the inhibition is 23.4%.

Consider `COc1ccc(/C=N/NC(=S)Nc2ccc(OC)cc2)cc1`, for which, in experiment [1], the inhibition was found to be 0%. Same read-out and setting: for `O=[N+]([O-])c1ccccc1/C=N/NC(=S)Nc1cccc2ccccc12` the value was 52.4%.

`Cc1ccc(NC(=S)N/N=C/c2ccc(-c3ccccc3)cc2)cc1`: the inhibition in experiment [1] is 26.3%. A word on the IC50: it is the concentration that inhibits the measured activity by half. With `COc1ccc(/C=N/NC(=S)Nc2cccc3ccccc23)cc1OC`, in experiment [1], the inhibition amounted to 64.5%. In addition, the IC50 in experiment [2] was found to be 18.2 µM. For the compound `Cc1ccc(NC(=S)N/N=C/c2cccc3ccccc23)cc1`, in experiment [1], the inhibition was found to be 33.7%. Same read-out and setting: to `Cc1ccc(NC(=S)N/N=C/c2ccc(Cl)cc2)cc1` belongs 4.9%; to `COc1ccc(NC(=S)N/N=C/c2ccccc2)cc1`, 0%. Still for that read-out and setting: to `COc1ccc(NC(=S)N/N=C/c2ccc3c(c2)OCO3)cc1` belongs 0%; to `Cc1ccc(NC(=S)N/N=C/c2ccc3c(c2)OCO3)cc1`, 25.9%; to `COc1cc(/C=N/NC(=S)Nc2ccc(C)cc2)ccc1O`, 8.8%. Still for that read-out and setting: to `CN(C)c1ccc(/C=N/NC(=S)Nc2cccc3ccccc23)cc1` belongs 51.6%; to `Cc1ccc(NC(=S)N/N=C/c2ccc3ccccc3c2)cc1`, 29.3%; to `COc1ccc(OC)c(/C=N/NC(=S)Nc2ccc(C)cc2)c1`, 2.8%.

As for `COc1ccc(NC(=S)N/N=C/c2ccc3ccccc3c2)cc1`, the inhibition in experiment [1] worked out at 23.7%. Same read-out and setting: to `Cc1ccc(/C=N/NC(=S)Nc2ccc(C)cc2)cc1` belongs 0.7%; to `COc1ccc(NC(=S)N/N=C/c2ccc(-c3ccccc3)cc2)cc1`, 41.2%; to `Cc1ccc(NC(=S)N/N=C/c2ccc(N(C)C)cc2)cc1`, 35.4%. Still for that read-out and setting: to `COc1ccc(/C=N/NC(=S)Nc2cccc3ccccc23)cc1` belongs 22.6%; to `COc1ccc(NC(=S)N/N=C/c2cc(OC)ccc2OC)cc1`, 0%. The same measure, in the same setting: for `S=C(N/N=C/c1ccccc1)Nc1cccc2ccccc12` the value was 58.1%. Take `COc1ccc(NC(=S)N/N=C/c2ccc([N+](=O)[O-])cc2)cc1`: the inhibition in experiment [1] was found to be 64.4%. Moreover, the IC50 in experiment [2] turned out to be 15.1 µM. Take `COc1ccc(NC(=S)N/N=C/c2ccc(Cl)c(Cl)c2)cc1`: the inhibition in experiment [1] is 21.4%. Still for that read-out and setting: to `COc1ccc(/C=N/NC(=S)Nc2ccc(C)cc2)cc1OC` belongs 6.6%; to `COc1ccc(NC(=S)N/N=C/c2ccc(Cl)cc2)cc1`, 1%; to `COc1ccc(NC(=S)N/N=C/c2ccc(C)cc2)cc1`, 0%. On the same count and under the same terms, for `COc1ccc(NC(=S)N/N=C/c2ccc(OC)c(OC)c2)cc1` the value was 0%. On the same count and under the same terms, to `Cc1ccc(NC(=S)N/N=C/c2ccccc2)cc1` belongs 16.6%; to `COc1cc(/C=N/NC(=S)Nc2cccc3ccccc23)ccc1O`, 0%. With `S=C(N/N=C/c1ccc(Cl)c(Cl)c1)Nc1cccc2ccccc12`, the inhibition in experiment [1] amounted to 83.7%. Besides, the IC50 in experiment [2] was found to be 13.4 µM.

For `COc1ccc(NC(=S)N/N=C/c2ccc(N(C)C)cc2)cc1`, the inhibition in experiment [1] was 3.9%. As to `Cc1ccc(NC(=S)N/N=C/c2ccc([N+](=O)[O-])cc2)cc1`, the inhibition in experiment [1] was found to be 37.2%. Same read-out and setting: to `COc1ccc(NC(=S)N/N=C/c2cccc3ccccc23)cc1` belongs 22.7%.

As for `S=C(N/N=C/c1cccc2ccccc12)Nc1cccc2ccccc12`, the inhibition in experiment [1] came out at 10.3%. Regarding `S=C(N/N=C/c1ccc2ccccc2c1)Nc1cccc2ccccc12`, the inhibition in experiment [1] stood at 67.7%. For the same compound, the IC50 in experiment [2] is 23.7 µM.

In the case of `Cc1ccc(NC(=S)N/N=C/c2ccccc2[N+](=O)[O-])cc1`, in experiment [1], the inhibition was determined as 21.6%. The same measure, in the same setting: for `COc1cc(/C=N/NC(=S)Nc2ccc(C)cc2)cc(OC)c1OC` the value was 0%.

Take `S=C(N/N=C/c1ccc2c(c1)OCO2)Nc1cccc2ccccc12`: the inhibition in experiment [1] turned out to be 62.6%. Also, the IC50 in experiment [2] was found to be 17.8 µM.

In the case of `COc1ccc(/C=N/NC(=S)Nc2ccc(C)cc2)cc1`, the inhibition in experiment [1] came out at 8.9%. Take `COc1ccc(NC(=S)N/N=C/c2ccc(O)c(OC)c2)cc1`: the inhibition in experiment [1] came out at 6.6%.
